Series [1] concerns U2OS. Put plainly: Increase in intracellular ROS accumulation in human U2OS/DX30 cells at 5 uM incubated for 24 hrs in presence of hydroxocobalamin by DCFDA-AM probe-based fluorimetrical analysis relative to control. It is filed as functional, cell-based. The procedure, abridged: (§1)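 Cells grown in DMEM with 10% FBS at 37 °C, 5% CO2, resistant variants selected in 30, 100 or 580 ng/mL doxorubicin; treated 24 h with 5 μM drug plus 100 μM hydroxocobalamin. 1×10^6 cells loaded 30 min at 37 °C with 5 μM DCFDA-AM in PBS; fluorescence at ex 492/em 517 nm, expressed as nmol ROS/mg protein; duplicates, n = 3.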

Series [2] deals with U2OS. Put plainly: Increase in intracellular ROS accumulation in human U2OS/DX580 cells at 5 uM incubated for 24 hrs in presence of hydroxocobalamin by DCFDA-AM probe-based fluorimetrical analysis relative to control. It is filed as functional, cell-based. The procedure, abridged:
as §1

Series [3] addresses DNA topoisomerase 2-alpha (Homo sapiens) (UniProt P11388). Description: Inhibition of human topoisomerase 2-mediated DNA cleavage at 5 uM using supercoiled pHOT1 plasmid as substrate by agarose gel electrophoresis.
The test system of series [4] is U2OS. Put plainly: Activity at PgP in human […] cells assessed as Vmax measured per mg of protein incubated for 20 mins by fluorimetrical analysis. It is filed as cell-based. The procedure, abridged: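 U-2OS/DX580 cells exposed 20 min to 0-50 μM drug, washed, intracellular doxorubicin read fluorimetrically; parallel dishes left a further 10 min at 37 °C before reading. Efflux rate (difference, nmol extruded/min/mg cell protein) plotted against initial concentration; Vmax and Km fitted. Means ± SD, n = 3.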

Series [5] can be described thus: Stability of compound in pre-heated IMDM at 200 uM at 37 degC by RP-HPLC analysis. It is filed as physicochemical. The method, boiled down:
(§2)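 10 mM DMSO stock diluted into medium pre-warmed to 37 °C, giving 200 μM final, then incubated at 37 °C. Aliquots diluted 1:1 with acetonitrile/0.1% HCOOH, filtered and run on RP-HPLC, quantified against 1–200 μM standards. t1/2 from one-phase exponential decay fit, at least triplicate.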

A short description of series [6]: Induction of H2S release from compound in IMDM at 100 uM incubated for 1 to 24 hrs using DNS-Az by fluorimetric assay-based HPLC analysis. It is filed as physicochemical. The method, boiled down: (§3)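 Compound at 200 μM initial (half concentration for two low-solubility compounds) in medium or human serum at 37 °C with dansyl azide. Sampled at 1, 4 and 24 h, diluted with CH3CN, spun and filtered. Isocratic RP-HPLC with fluorescence ex 340/em 535 nm. Dansyl amide peak quantified against NaHS calibration as H2S index. At least triplicate.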

Series [7] is described as follows: Half life of compound in pre-heated DMEM at 200 uM at 37 degC by RP-HPLC analysis. It is filed as physicochemical. The procedure, abridged: as §2
Series [8] is described as follows: Half life of compound assessed as human serum esterase-mediated degradation at 100 uM by RP-HPLC analysis. It is filed as ADME. The procedure, abridged: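 10 mM DMSO stock added to human serum pre-warmed to 37 °C, giving 100 μM final. Samples taken over time and deproteinized with equal volume acetonitrile/0.1% HCOOH, then spun 2150 g 10 min and filtered. Analysed by RP-HPLC against 1–200 μM calibration. t1/2 from one-phase exponential decay fit, at least triplicate.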

A short description of series [9]: Induction of H2S release from compound in DMEM at 100 uM incubated for 1 to 24 hrs using DNS-Az by fluorimetric assay-based HPLC analysis. It is filed as physicochemical. The procedure, abridged: as §3
In the next series the test system is Serum. Put plainly: Induction of H2S release from compound in human serum at 100 uM incubated for 1 to 24 hrs using DNS-Az by fluorimetric assay-based HPLC analysis. It is filed as functional. The procedure, abridged:
as §3

The test system of series [10] is H9c2. Description: Drug uptake in rat H9c2 cells at 5 uM incubated for 24 hrs by fluorimetrical analysis. It is filed as ADME, cell-based. As to conditions: h9c2, 24 h. The method, boiled down:
(§4)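 Intracellular drug measured after 24 h exposure to 5 μM. Cell lysates read fluorimetrically at ex 475/em 553 nm with cell-free blank subtracted. Converted by calibration curve to nmol drug/mg cell protein. Duplicate, n = 3, mean ± SD.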

Series [11] relates to H9c2. Description: Cytotoxicity in rat H9c2 cells at 5 uM incubated for 24 hrs by LDH release-based spectrofluorimetrical analysis relative to control. It is filed as cell-based. The conditions noted are these: h9c2, 24 h. The method, boiled down:
(§5)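 Cells exposed 24 h to 5 μM drug in DMEM with 10% FBS at 37 °C, 5% CO2. Medium spun 12,000 × g 5 min. Cells sonicated in 82.3 mM triethanolamine phosphate-HCl pH 7.6. LDH in medium and lysate followed 6 min at 340 nm. Extracellular LDH reported as % of total dish activity, duplicate, n = 3, mean ± SD.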
For orientation: LDH in the medium is a marker of cell lysis.

The subject of series [12] is U2OS. Description: Drug uptake in human U2OS cells at 5 uM incubated for 24 hrs by fluorimetrical analysis. It is filed as ADME, cell-based. The method, boiled down: as §4
The nature of series [13]: Drug uptake in human U2OS/DX30 cells at 5 uM incubated for 24 hrs by fluorimetrical analysis. It is filed as ADME, cell-based. The method, boiled down: as §4
Series [14] is described as follows: Drug uptake in human U2OS/DX100 cells at 5 uM incubated for 24 hrs by fluorimetrical analysis. It is filed as ADME, cell-based. The method, boiled down:
as §4

Series [15] can be described thus: Drug uptake in human U2OS/DX580 cells at 5 uM incubated for 24 hrs by fluorimetrical analysis. It is filed as ADME, cell-based. The procedure, abridged: as §4
Series [16] has as its system H9c2. Put plainly: Cytotoxicity in rat H9c2 cells assessed as intracellular ROS accumulation at 5 uM incubated for 24 hrs by DCFDA-AM probe-based fluorimetrical analysis relative to control. It is filed as cell-based. The conditions noted are these: h9c2, 24 h. The method, boiled down:
(§6)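 After 24 h at 5 μM, 1×10^6 cells in 0.5 mL PBS were loaded with 5 μM DCFDA-AM for 30 min at 37 °C, spun and resuspended. Fluorescence read at ex 492/em 517 nm, expressed as nmol ROS/mg cell protein. Duplicate, n = 3, mean ± SD.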

Series [17] deals with H9c2. Put plainly: Cytotoxicity in rat H9c2 cells assessed as intracellular ROS accumulation at 5 uM incubated for 24 hrs in presence of hydroxocobalamin by DCFDA-AM probe-based fluorimetrical analysis relative to control. It is filed as cell-based. The conditions noted are these: h9c2, 24 h. The method, boiled down:
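H9c2 cells held 24 h with 5 μM drug plus 100 μM hydroxocobalamin, then loaded with 5 μM DCFDA-AM for 30 min at 37 °C. Fluorescence read at 492/517 nm, expressed as nmol ROS/mg protein. Duplicate, n = 3.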

The test system of series [18] is H9c2. Description: Cytotoxicity in rat H9c2 cells at 5 uM incubated for 24 hrs in presence of NAC by LDH release-based spectrofluorimetrical analysis relative to control. It is filed as cell-based. As to conditions: h9c2, 24 h.
For series [19], the system named is U2OS. Description: Induction of intracellular ROS accumulation in human U2OS cells at 5 uM incubated for 24 hrs by DCFDA-AM probe-based fluorimetrical analysis relative to control. It is filed as functional, cell-based. The procedure, abridged:
as §6

Series [20] concerns U2OS. Description: Induction of intracellular ROS accumulation in human U2OS/DX100 cells at 5 uM incubated for 24 hrs by DCFDA-AM probe-based fluorimetrical analysis relative to control. It is filed as functional, cell-based. The procedure, abridged: as §6
The subject of series [21] is U2OS. Description: Induction of intracellular ROS accumulation in human U2OS/DX30 cells at 5 uM incubated for 24 hrs by DCFDA-AM probe-based fluorimetrical analysis relative to control. It is filed as functional, cell-based. The method, boiled down:
as §6

Series [22] has as its system U2OS. Put plainly: Induction of intracellular ROS accumulation in human U2OS/DX580 cells at 5 uM incubated for 24 hrs by DCFDA-AM probe-based fluorimetrical analysis relative to control. It is filed as functional, cell-based. The procedure, abridged: as §6
The subject of series [23] is U2OS. Description: Increase in intracellular ROS accumulation in human U2OS cells at 5 uM incubated for 24 hrs in presence of hydroxocobalamin by DCFDA-AM probe-based fluorimetrical analysis relative to control. It is filed as functional, cell-based. The procedure, abridged: as §1
Series [24] relates to U2OS. Description: Increase in intracellular ROS accumulation in human U2OS/DX100 cells at 5 uM incubated for 24 hrs in presence of hydroxocobalamin by DCFDA-AM probe-based fluorimetrical analysis relative to control. It is filed as functional, cell-based. The method, boiled down: as §1
Series [25] concerns U2OS. Put plainly: Cytotoxicity in human U2OS/DX580 cells at 5 uM incubated for 24 hrs by LDH release-based spectrofluorimetrical analysis. It is filed as functional, cell-based. The method, boiled down:
as §5

The subject of series [26] is U2OS. Put plainly: Cytotoxicity in human U2OS/DX30 cells at 5 uM incubated for 24 hrs by LDH release-based spectrofluorimetrical analysis. It is filed as functional, cell-based. The method, boiled down:
as §5

The test system of series [27] is U2OS. Description: Cytotoxicity in human U2OS/DX100 cells at 5 uM incubated for 24 hrs by LDH release-based spectrofluorimetrical analysis. It is filed as functional, cell-based. The method, boiled down: as §5
Series [28] relates to H9c2. Put plainly: Cytotoxicity in rat H9c2 cells assessed as reduction in ROS level at 5 uM incubated for 24 hrs in presence of NAC by DCFDA-AM probe-based fluorimetrical analysis. It is filed as cell-based. As to conditions: h9c2, 24 h.
Series [29] has as its system H9c2. Put plainly: Cytotoxicity in rat H9c2 cells […] at 5 uM incubated for 24 hrs in presence of dexrazoxane by LDH release-based spectrofluorimetrical analysis relative to control. As to conditions: h9c2, 24 h. It is filed as cell-based.

Calls of active or inactive are those of the source. The calls are words filed in the database; no cut-off is given here.

Chain of DNA topoisomerase 2-alpha (Homo sapiens) (P11388 whole entry): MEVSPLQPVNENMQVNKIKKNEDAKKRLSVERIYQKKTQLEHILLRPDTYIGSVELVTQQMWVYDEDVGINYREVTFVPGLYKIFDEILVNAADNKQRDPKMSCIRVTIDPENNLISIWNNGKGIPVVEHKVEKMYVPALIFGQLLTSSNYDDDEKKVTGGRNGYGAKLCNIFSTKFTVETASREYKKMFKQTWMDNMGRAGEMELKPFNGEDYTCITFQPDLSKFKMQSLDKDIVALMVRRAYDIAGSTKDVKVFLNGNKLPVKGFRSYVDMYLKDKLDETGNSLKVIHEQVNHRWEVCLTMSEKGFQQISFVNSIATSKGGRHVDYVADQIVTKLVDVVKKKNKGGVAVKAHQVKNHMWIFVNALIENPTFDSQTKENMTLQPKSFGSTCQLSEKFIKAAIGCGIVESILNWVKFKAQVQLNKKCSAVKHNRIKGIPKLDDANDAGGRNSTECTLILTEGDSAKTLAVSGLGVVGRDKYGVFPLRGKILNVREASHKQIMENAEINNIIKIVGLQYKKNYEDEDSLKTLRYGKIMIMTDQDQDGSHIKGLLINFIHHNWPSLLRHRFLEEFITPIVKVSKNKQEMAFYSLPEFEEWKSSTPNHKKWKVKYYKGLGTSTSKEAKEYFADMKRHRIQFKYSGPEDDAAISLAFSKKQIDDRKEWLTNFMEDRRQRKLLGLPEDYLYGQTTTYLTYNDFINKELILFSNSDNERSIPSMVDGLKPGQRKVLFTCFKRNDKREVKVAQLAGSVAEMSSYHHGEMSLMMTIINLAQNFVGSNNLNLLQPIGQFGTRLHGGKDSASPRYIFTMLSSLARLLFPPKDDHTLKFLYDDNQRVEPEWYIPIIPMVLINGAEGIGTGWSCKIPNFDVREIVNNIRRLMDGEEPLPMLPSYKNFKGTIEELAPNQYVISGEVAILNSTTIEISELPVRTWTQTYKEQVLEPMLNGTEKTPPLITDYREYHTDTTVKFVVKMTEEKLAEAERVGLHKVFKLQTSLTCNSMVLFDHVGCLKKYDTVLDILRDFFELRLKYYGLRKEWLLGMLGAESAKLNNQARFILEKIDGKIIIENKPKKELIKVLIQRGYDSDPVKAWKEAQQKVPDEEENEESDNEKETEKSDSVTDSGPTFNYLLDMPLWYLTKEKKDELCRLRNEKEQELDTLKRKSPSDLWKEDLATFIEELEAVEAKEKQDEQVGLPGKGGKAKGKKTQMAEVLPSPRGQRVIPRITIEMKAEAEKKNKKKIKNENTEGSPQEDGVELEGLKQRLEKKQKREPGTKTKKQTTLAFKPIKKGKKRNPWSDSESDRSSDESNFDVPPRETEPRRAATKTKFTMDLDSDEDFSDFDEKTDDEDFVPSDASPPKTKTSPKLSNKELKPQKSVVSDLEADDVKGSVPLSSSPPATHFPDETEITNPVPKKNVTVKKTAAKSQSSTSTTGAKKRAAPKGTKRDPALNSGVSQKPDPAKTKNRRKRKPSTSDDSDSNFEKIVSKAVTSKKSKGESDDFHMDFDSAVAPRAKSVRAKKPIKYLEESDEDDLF

In the case of `COc1cccc2c1C(=O)c1c(O)c3c(c(O)c1C2=O)C[C@@](O)(C(=O)COC(=O)c1ccc(-c2ssc(=S)c2-c2ccccc2)cc1)C[C@@H]3O[C@H]1C[C@H](N)[C@H](O)[C@H](C)O1.Cl`, the outcome with U2OS [1], with U2OS [2], in the series with Serum, in the series on U2OS [23] and in the series on U2OS [24] was Active. Also, the inhibition entry in [3] was “inactive”. Also, in the series with U2OS [4], the Vmax was 10.2 nmol/min/mg. The Stability result in [5] is on record as “Stable”. Further, the Activity result in series [6] is recorded as “Not Active”; in series [9], “Not Active”; with H9c2 [11], “Non-toxic”; in the series on H9c2 [16] it was “Non-toxic”; with H9c2 [17], “Toxic”; in the series with H9c2 [18] it was “Non-toxic”. Also, the half-life at 200 µM in series [7] was over 24 h. Also, in series [8], the half-life at 100 µM is 2.8 h. Moreover, the Drug uptake entry (in the series on H9c2 [10]; in the series with U2OS [12]; in series [13]; in series [14]; in series [15]) was “Active” throughout. The outcome in the series with U2OS [19], with U2OS [20], in the series on U2OS [21] and in the series on U2OS [22] was inactive.
Consider `COc1cccc2c1C(=O)c1c(O)c3c(c(O)c1C2=O)C[C@@](O)(C(=O)CO)C[C@@H]3O[C@H]1C[C@H](N)[C@H](O)[C@H](C)O1.Cl` [DOXORUBICIN HYDROCHLORIDE], for which the inhibition entry in series [3] was “inactive”. Further, the Vmax in the series on U2OS [4] was 24.1 nmol/min/mg. Besides, the outcome in the series on U2OS [25], with U2OS [26], in the series on U2OS [27], in the series on U2OS [20], in the series on U2OS [21] and in the series with U2OS [22] was inactive. Further, the Drug uptake entry in the series with H9c2 [10] is recorded as “Active”; in [13] it was “Not Active”; in series [14], “Not Active”; in series [15], “Not Active”. Besides, the Activity result in the series on H9c2 [11] was “Toxic”; in the series on H9c2 [16], “Toxic”; with H9c2 [17], “Toxic”; in the series on H9c2 [28], “Non-toxic”; with H9c2 [18] it was “Non-toxic”; with H9c2 [29], “Toxic”. In the series with U2OS [19], the outcome was Active.

One may read the Vmax as the top rate of the reaction or transport when substrate is in excess. A word on the half-life: it is how long it takes for the measured level to halve.
